Measured values as given in PMC2909360 (Molecular microbiology, 2010).

Tests used:
[1] = molecular target: purified bovine cathepsin B (Bos taurus, UniProt P07688); test: Inhibition of cathepsin B, fluorogenic substrate assay; assay type: biochemical
Procedure, shortened: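 Pre-incubated 10 min at room temperature with increasing inhibitor concentrations, then Z-Leu-Arg-AMC added (0.25 mM final) at 30°C. Linear hydrolysis rate read for 20 min (ex 365/em 450 nm). Triplicates, mean ± SEM. IC50 from activity loss.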

calpain = test: Inhibition of calpain; assay type: biochemical; details: data not shown

Compound: CC(C)C[C@H](NC(=O)N1CCOCC1)C(=O)N[C@H](/C=C/S(=O)(=O)c1ccccc1)CCc1ccccc1 [LHVS, Morpholinurea-leucine-homophenylalanine-vinylsulfone-phenyl, reference compound]
- inhibition of cathepsin B (in words) [1]: targets also cathepsin B
- inhibition of calpain (in words) (calpain): targets
